Sampled rows, rich in hits. Any-hit rate of the full collection: about 1.9%.
XiGFP reactiv: activators of X-chromosome reactivation in mouse fibroblasts. XiGFP mouse fibroblasts, % GFP-positive cells imaging, 3 d; cells co-treated with 5-aza-dC sensitizer; scaled so ellipticine positive control = 100%. activation, % at 7.58 µM. actives 0.055% (n = 360,000). AID 743238;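 active means mean normalized replicate activation at least 10% and every replicate at or above 10%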;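 further: 0% = median of on-plate neutral control wells and 100% = ellipticine 6 µM median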
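Schedule: 3 d treatment, 15 min room-temperature fixation; system: 68-5-11 XiGFP fibroblast line; buffer or medium: DMEM plus 5-aza-dC sensitizer; control set: ellipticine 6 µM positive control; compound: one concentration, pinned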
CFTR F508del cor: correctors of CFTR F508del function in bronchial epithelial cells; CFBE cells, YFP halide quenching; stimulated with forskolin plus potentiator P3; % fluorescence drop versus neutral controls; activity (quench increase), % at 7.58 µM; actives 0.36% (n = 350,000);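 active means mean added fluorescence quench of at least 8% versus neutral control, with both replicates also reaching 8%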;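 further: cells transiently co-express mutant CFTR-F508del with the halide-sensitive YFP; corrector assay measuring rescue of mutant channel to the surface after 24 h compound exposure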
PGC1a acetyl inh: modulators of PGC1a acetylation; actives 0.17% (n = 350,000); U2OS PGC1a acetylation, AlphaScreen anti-acetyl-lysine; with virally co-expressed GCN5 acetyltransferase; inhibition, % at 15.6 µM;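 active means every replicate shows inhibition of at least 40%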;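 further: 0% = neutral control wells and 100% = positive control wells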
DENV2 CPE rescue: DENV2-induced cell death inhibition; DENV2-infected cells, cytopathic effect rescue, plate reader; CPE inhibition, % at 9.99 µM; actives 1.7% (n = 350,000); AID 651640; in the data active means CPE inhibition above about 20%, passing the limit was not always enough; tested in BHK-21 cells;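 further: 0% = median of neutral control wells and 100% = median of positive control wells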
Cneo AK release: Cryptococcus neoformans lysis via adenylate kinase release | actives 0.2% (n = 360,000) | lysis activity, % at 15 µM | AID 651654 | C. neoformans lysis, adenylate kinase release luminescence, 4 h; normalised: neutral wells 0, clomiphene wells 100;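 active means mean lysis activity across replicates of at least 80%, whatever share of replicates individually reach that level; inactive means mean lysis activity below 80%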
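Material – Cryptococcus neoformans yeast cells · Quantity – 5 × 10^6 yeast cells/mL · Buffer or medium – YPD medium · Compound – single dose · Timing – 4 h static compound exposure, 37 °C, read 1 h post-reagent · Signal – adenylate kinase release luminescence · Read-out basis – lysis from increased AK signal · Benchmarks – Clomiphene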
FN deposition inh: fibronectin deposition inhibition; actives 0.086% (n = 350,000); inhibition, % at 12.6 µM; AID 743247; AH1F fibroblasts, Alexa488-fibronectin deposition fluorescence, overnight;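 active means mean inhibition across replicates of 30% or more, regardless of how many single replicates reach that level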;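 further: positive control wells lacked labelled fibronectin entirely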
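material = AH1F fibroblast monolayer depositing Alexa488-labelled fibronectin into matrix | amount = 10000 AH1F cells/well | buffer or medium = DMEM plus 2% serum, read in PBS | incubation = 1 h cell adhesion before compound, then overnight fibronectin incubation | detection = fluorescence at 485 nm excitation, 525 nm emission | evaluation = percent inhibition as loss of matrix-bound fibronectin fluorescence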
Numbers without * were called inactive; ? = inconclusive; / = no result shown; ! = a repeat was not active.

SMILES	XiGFP reactiv	CFTR F508del cor	PGC1a acetyl inh	DENV2 CPE rescue	Cneo AK release	FN deposition inh
Cc1ccc(S(=O)(=O)N2CCCNCC2)cc1	0	-2	/	23*	-2	1
COc1ccc(S(=O)(=O)N2C[C@@H](O)COC[C@@H]3O[C@H](CC(=O)NCCCN(C)C)CC[C@H]32)cc1	0	1	-1	12	0	-3
COc1ccc2c3c([nH]c2c1)[C@H](CO)N(C(=O)NC(C)C)CC31CN(C(=O)c2cnccn2)C1	0	-3	1	-8	/	/
COc1ccc2c3c(n(C)c2c1)[C@H](CO)N(C(=O)c1cnccn1)CC31CCN(C(=O)c2ccncc2)CC1	0	-1	-2	7	/	/
CNC[C@@H]1Oc2ccc(NC(=O)Cn3cnnn3)cc2C(=O)N([C@@H](C)CO)C[C@@H]1C	1	0	-2	-1	-3	3
Cc1cc2oc(C(=O)NCCc3ccc(S(N)(=O)=O)cc3)cc(=O)c2cc1C	0	-1	-6	6	-2	1
O=C(Nc1ccc2c(c1)OCO2)N[C@@H]1CC[C@@H](CCNC(=O)C2CCCCC2)O[C@@H]1CO	0	0	0	6	-1	/
OC(CSc1nc2ccccc2s1)CC(O)c1ccccc1 (configuration not stated)	/	-1	-9	15	-7	/
CO[C@@H]1CN(C)C(=O)c2cc(NC(=O)c3ccccc3)ccc2OC[C@H](C)N(C(=O)C2CC2)C[C@@H]1C	0	-2	-8	95*	-2	-8
COc1ccc(CN(C)C[C@H]2Oc3ccc(NC(=O)C4CCCCC4)cc3C(=O)N([C@@H](C)CO)C[C@H]2C)cc1	-1	2	-5	25*	-10	/
O=C1CC[C@@H]2c3[nH]c4ccccc4c3CCN12	/	-1	3	0	3	/
COc1cc(OC)cc(C(=O)OCC(=O)NC(c2ccccc2)c2ccccc2)c1	0	8.2*	3	-1	5	2
Cn1cnc(S(=O)(=O)N[C@H]2CC[C@H](CC(=O)NCC3CCCCC3)O[C@H]2CO)c1	1	0	-3	80*	-1	-3
C[C@@H]1CN([C@@H](C)CO)C(=O)CCCn2nncc2CO[C@H]1CN(C)Cc1cccc(C(F)(F)F)c1	0	0	-8	-4	120*!	-4
CCOC(=O)c1ccc(S(=O)(=O)N2CCN(C(=O)c3cc4ccccc4o3)CC2)cc1	0	0	-6	?	2	/
COCC(=O)N1CC(=O)N2[C@H](CO)[C@@H](c3ccc(-c4cccnc4)cc3)[C@H]2C1	0	-4	-3	-3	/	/
OC[C@@H]1[C@@H](c2ccc(-c3ccccc3F)cc2)[C@H]2CN(Cc3cncnc3)CCCCN12	0	1	6	68*	5	/
Cc1cccc(C)c1OCC(O)CNC(C)C (configuration not stated)	/	/	-8	/	-1	/
C/C=C/c1ccc([C@@H]2[C@H](CO)N(CCC(F)(F)F)C23CN(C(C)=O)C3)cc1	0	/	/	/	/	/
CC1(C(=O)NS(=O)(=O)c2ccccc2Cl)CCN1C(=O)c1ccco1 (configuration not stated)	0	3	-3	22*	-2	3
CCCC(=O)Nc1ccc2c(c1)OC[C@@H](C)N(C(=O)c1ccccc1F)C[C@@H](C)[C@H](OC)CN(C)C2=O	-1	-2	-10	/	/	-2
COc1ccc(-c2ccc([C@H]3[C@@H](CO)N4CCCCN(C(=O)NC(C)C)C[C@@H]34)cc2)cc1	0	5	2	20	0	/
C[C@@H]1CN([C@H](C)CO)C(=O)CCCn2cc(nn2)CO[C@H]1CN(C)C(=O)Nc1ccccc1C(F)(F)F	0	1	14	48*!	-3	5
C[C@@H]1CN([C@H](C)CO)C(=O)c2cc(NC(=O)NC3CCCCC3)ccc2O[C@@H](C)CCCCO[C@H]1CN(C)S(=O)(=O)c1ccccc1	0	-1	-17	0	-2	-4
CN1C(=O)c2cc(NC(=O)NC3CCCC3)ccc2OC[C@H]2O[C@H](CC(=O)O)CC[C@@H]21	0	0	-4	-2	-3	-14
SMILES	XiGFP reactiv	CFTR F508del cor	PGC1a acetyl inh	DENV2 CPE rescue	Cneo AK release	FN deposition inh
CNC[C@H]1Oc2ncc(C#CC3CCCC3)cc2C(=O)N([C@H](C)CO)C[C@H]1C	0	-1	-1	3	-1	-3
C[C@H](CO)N1C[C@H](C)[C@@H](CN(C)S(=O)(=O)c2cccs2)Oc2ccc(NC(=O)Nc3ccccc3)cc2CC1=O	1	-1	4	-8	11	/
COc1ccc(NC(=O)Nc2ccc3c(c2)C(=O)N([C@H](C)CO)C[C@H](C)[C@@H](CN(C)C(=O)CCCN(C)C)OCCCC[C@H](C)O3)cc1	0	-2	5	-2	1	/
COc1cccc(-c2ccc3c(c2)[C@H]2[C@H](CCN2C(=O)Cc2ccncc2)[C@H](CO)N3C)c1	0	2	-25	-2	91*	0
CN(C)c1ccc(CC(=O)N2CCCC(c3cc(C(=O)Nc4ccc(F)c(Cl)c4)no3)C2)cc1 (configuration not stated)	0	0	-7	33*	0	4
O=C(C[C@H]1C[C@@H]2c3cc(NS(=O)(=O)c4ccccc4)ccc3O[C@@H]2[C@@H](CO)O1)NC1CCCC1	0	2	/	-9	20	-5
Cc1ccccc1NC(=O)/C(=C/c1cccs1)NC(=O)c1ccco1	0	/	/	27*	/	2
C[C@@H]1CN([C@@H](C)CO)C(=O)c2cc(NC(=O)Nc3ccc4c(c3)OCO4)ccc2O[C@H]1CN(C)Cc1ccc(-c2ccccc2)cc1	0	1	0	-11	-1	/
CS(=O)(=O)N1[C@@H]2CNC[C@H]1C2c1ccc(-c2ccccc2)cc1 (some centres not stated)	0	5	14	80*	/	-9
COCCNC(=O)c1c(N)[nH]c(C(=O)c2ccc(Br)cc2)c1-c1ccc(Br)cc1	0	-1	/	34*	/	2
CN(CCC1CCCCO1)C(=O)CCc1nnc(CCc2ccccc2)o1 (configuration not stated)	0	-2	0	61*	1	2
CC(OC(=O)c1cccc(S(=O)(=O)N2CCCCC2)c1)C(=O)NCC1CCCCC1 (configuration not stated)	0	1	/	-7	0	4
COC(=O)[C@]1(Cc2ccccc2)N[C@H](CN(C)S(=O)(=O)c2ccc(C)cc2)[C@@H]2C(=O)N(Cc3ccccc3)C(=O)[C@@H]21	0	1	8	24*	0	8
CN1CCN(C(=O)C[C@@H]2CC[C@@H]3[C@@H](COc4ccc(NC(=O)C5CCCC5)cc4C(=O)N3C)O2)CC1	0	0	3	?	/	-3
C[C@@H]1CN([C@@H](C)CO)C(=O)c2cc(NS(C)(=O)=O)ccc2O[C@@H](C)CCCCO[C@H]1CN(C)Cc1ccc(C(F)(F)F)cc1	0	0	2	-14	/	/

Screens: PubChem BioAssay, Broad Institute
